From PubChem BioAssay
Rows were chosen to be rich in hits. Some 3.2% of all compounds tested hit in one or more screens of this group.
TRPN1 ag – zebrafish TRPN1 channel agonists, primary screen, cell-based, HEK293, calcium fluorescence | HEK293 zebrafish TRPN1-YFP, Fluo-8 calcium fluorescence; 100% = response to 87 µM carbachol | transient receptor potential cation channel N1 (TRPN1/NompC), Danio rerio | 0.18% of 220,000 active | activation, % at 3 µM;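 active = activation above its plate's cutoff, the mean activation of test wells on that plate plus 3 SD, cut at about 19% in these data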;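 also: 0% = DMSO alone and 100% = 87 µM carbachol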
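Assay system: Zebrafish TRPN1-YFP in HEK293 cells | Incubation: Dye loading 1 h at 37 °C, then 30 min room temperature | Measured by: Kinetic Fluo-8 fluorescence, ex 470-495, em 515-575 nm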
CHO parental Ca – ATP-evoked calcium signal inhibitors, parental CHO, primary screen, counter-screen for OX1R antagonist project, cell-based, fluorescence, Fluo-8 calcium dye; parental CHO-K1, ATP-induced calcium, Fluo-8 fluorescence; inhibition, % at 5.6 µM; 0.63% of 330,000 active;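 active = inhibition above that plate's mean sample inhibition plus 3 SD, cut at about 26% in these data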;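 also: 0% = ATP-challenged DMSO wells and 100% = DMSO wells without ATP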
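Assay system – parental CHO cells · Reagent – ATP stimulus · Detection – intracellular calcium via Fluo-8 no-wash fluorescent dye · Evaluation – percent inhibition of ATP-evoked calcium rise, normalized to controls · Controls – ATP wells versus no-ATP DMSO wells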
GPR7 antag – GPR7 receptor antagonists, primary screen, cell-based, fluorescence, single concentration | Neuropeptides B/W receptor type 1 (Homo sapiens), P48145 | inhibition, % at 4.4 µM | 1.1% of 290,000 active | GPR7-expressing cells, fluorescence antagonist assay; in the data active = inhibition above about 16%, passing the limit was not always enough;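 also: cells stimulated with the agonist NPW; 0% = agonist with vehicle and 100% = vehicle without agonist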
Target sequence (P48145 whole entry, looked up): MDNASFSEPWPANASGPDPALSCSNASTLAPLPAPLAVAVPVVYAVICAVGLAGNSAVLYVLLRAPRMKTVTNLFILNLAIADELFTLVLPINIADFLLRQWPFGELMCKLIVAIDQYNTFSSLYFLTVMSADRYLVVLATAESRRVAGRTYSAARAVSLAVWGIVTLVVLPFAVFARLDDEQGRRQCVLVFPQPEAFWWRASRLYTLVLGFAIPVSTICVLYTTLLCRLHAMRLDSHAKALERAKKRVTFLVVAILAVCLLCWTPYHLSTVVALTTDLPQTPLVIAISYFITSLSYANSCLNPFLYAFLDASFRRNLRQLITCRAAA
OX1R antag-1 – antagonists of human orexin 1 receptor (OX1R); 1.8% of 330,000 active; OX1R-expressing cells, FRET antagonist read-out; AID 485270, 2010; inhibition, % at 6.6 µM; in the data active = inhibition mostly above about 38%, no sharp cut-off; inactive = mostly below about 40%;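 also: 0% = agonist challenge alone and 100% = reference antagonist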
TRPML3 agonist – human TRPML3 channel agonists, primary screen, cell-based, HEK293 TRPML3-YFP, Fluo-8 calcium fluorescence, 3 µM; Mucolipin-3 (Homo sapiens), Q8TDD5; 100% = the carbachol control signal; activation, % at 3 µM; 0.29% of 220,000 active; AID 1448, 2008;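 active = activation above its plate's cutoff, the mean activation of the plate's test wells plus 3 SD, cut at about 12% in these data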;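 also: 0% = DMSO only wells and 100% = carbachol wells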
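system = HEK293 cells stably carrying human TRPML3-YFP | doses = one concentration, 3 µM nominal, 0.3% DMSO | timing = dye loading 1 h 37 °C then 30 min ambient, 125 s read | detection = Fluo-8 calcium dye fluorescence, ex 470-495, em 515-575 nm | benchmarks = high control carbachol 87 µM, low control DMSO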
OX1R antag-2 – OX1R (HCRTR1) antagonists, primary screen, fluorescence, CHO/OX1R cells, Fluo-8 calcium, orexin A; AID 434989, 2010; inhibition, % at 5 µM; Fluo-8 calcium fluorescence; Orexin/Hypocretin receptor type 1 (Homo sapiens), O43613; 0.43% of 330,000 active;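 active = inhibition above its plate's threshold, mean inhibition of all tested compounds on the plate plus 3 SD, cut at about 37% in these data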;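 also: 0% = orexin A challenge wells and 100% = SB-334867-A antagonist wells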
GPR7 antag conf – GPR7 receptor antagonists, confirmation, cell-based, fluorescence, single concentration; inhibition, % at 4.4 µM; 52% of 2,400 active; AID 1952, 2009; GPR7-expressing cells, calcium fluorescence antagonist mode; shares compounds with GPR7 antag; in the data active = inhibition above about 24%;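 also: stimulated with the GPR7 agonist NPW; 0% = agonist plus vehicle and 100% = vehicle alone without agonist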
MCHR1 antagonist – MCHR1 antagonists in cells, counter-screen for GPR7 antagonist project, cell-based, fluorescence, human | AID 2148, 2009 | MCHR1-expressing cells, fluorescence antagonist assay | shares compounds with GPR7 antag | 62% of 2,400 active | inhibition, % at 4.4 µM; in the data active = inhibition above about 22%;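 also: 0% = vehicle with agonist and 100% = vehicle without agonist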
Active calls of the source: *; x = not tested or not shown.

SMILES	TRPN1 ag	CHO parental Ca	GPR7 antag	OX1R antag-1	TRPML3 agonist	OX1R antag-2	GPR7 antag conf	MCHR1 antagonist
O=S(=O)(c1ccc(Cl)cc1)N(Cc1ccccn1)Cc1ccccn1	x	-19	36*	-2	x	-21	-3	-2
O=C(NCCN1C(=O)S/C(=C\c2ccc(Cl)cc2)C1=O)c1ccc(F)c(S(=O)(=O)N2CCOCC2)c1	2	-21	-1	17	0	-6	x	x
CN(Cc1nc(Cc2cccc(C(F)(F)F)c2)no1)C1CC(C)(C)NC(C)(C)C1	0	-35	0	6	1	-23	x	x
Cc1nnc(N2C(=O)c3cccc4c([N+](=O)[O-])ccc(c34)C2=O)s1	x	12	28*	42*	x	10	33*	51*
CC(C)(C)C(=O)/C(=C/c1ccncc1)n1cncn1	1	4	-6	-1	1	-11	x	x
Cc1ccc2c(c1)N(CC(=O)OC(CC(C)C)C(=O)NC1CCCC1)C(=O)CO2 (stereo unspecified)	-1	-14	29*	25	0	-33	30*	33*
COC(=O)C1CCN(C(c2cc(OC)c(OC)c(OC)c2)c2sc3nc(C)nn3c2O)CC1 (stereo unspecified)	-2	5	23*	4	0	7	-10	3
CC(C)c1ccc(NC2CCCN(C(=O)CCN3CCCC3=O)C2)cc1 (stereo unspecified)	x	-20	-10	-1	x	0	x	x
CC(C)c1ccc(NC(=O)[C@H](Cc2c[nH]c3ccccc23)NC(=O)[C@@H]2Cc3ccccc3CN2)cc1	x	-1	27*	1	x	-14	7	3
COCCn1c(N)c(N(Cc2ccccc2)C(=O)C2=COCCO2)c(=O)[nH]c1=O	x	7	-15	2	x	4	x	x
CCCCn1c(SCC(=O)N2CCCCC2C)nc2cc(S(N)(=O)=O)ccc21 (stereo unspecified)	0	-19	36*	20	0	-23	-20	8
CCCCCCC(C)NC(=S)Nc1cc(S(=O)(=O)N(C)C)ccc1C (stereo unspecified)	2	-5	-1	11	2	8	x	x
Cc1nc(SCC(=O)N2CC(=O)Nc3ccccc32)nc(C)c1C	1	-15	-6	14	0	-10	x	x
C[C@H](NC(=O)C1(c2ccccc2)CCN(C(=O)OC(C)(C)C)CC1)C(=O)N[C@@H](C(=O)O)c1ccccc1	x	-8	17	13	x	1	x	x
CCOC(=O)CNS(=O)(=O)c1cc(-c2nnc(Nc3ccc4c(c3)OCO4)c3ccccc23)ccc1C	1	57*	36*	24	0	71*	47*	78*
CC(C)CC(NC(=O)C1CCC(C)CC1)C(=O)Nc1cccnc1 (stereo unspecified)	0	-9	28*	6	0	-27	-13	34*
COC(=O)c1ccc(OCC2c3cc(OC)c(OC)cc3CCN2C(=O)C2CC2)cc1 (stereo unspecified)	0	3	27*	9	0	-19	43*	29*
COC(=O)[C@]1(Cc2ccccc2)N[C@H](CN(C)C(=O)c2ccc(F)cc2)[C@@H]2C(=O)N(Cc3ccccc3)C(=O)[C@@H]21	x	-19	x	7	x	-16	x	x
NCCSc1c(-c2ccccc2)[nH]c2ccccc12	0	-9	21*	2	1	-3	19	23*
COc1cccc(/C=N/NC(=O)CSc2nnc(C)n2-c2ccccc2)c1O	-1	-13	-4	23	0	-16	x	x
CCC(C)(C(=O)NC1CCCCC1)N(Cc1ccco1)C(=O)c1ccc2c(c1)OCO2 (stereo unspecified)	0	-16	34*	12	0	-33	34*	12
COc1ccc(OC)c(NS(=O)(=O)c2c(C(=O)N3CCCCCC3)c(C)n(C)c2C)c1	x	-26	45*	19	x	-1	28*	11
Cc1ccc(S(=O)(=O)N2CCCC2)cc1C(=O)NCC(C)(C)N1CCOCC1	x	-9	x	0	x	-18	x	x
O=C(NCC(=O)N1CC=C(c2ccccc2)CC1)c1ccco1	x	-1	x	8	x	-1	x	x
CN(C)CCNC(=O)c1ccc(Sc2ccc(Br)cc2)c([N+](=O)[O-])c1	3	1	23*	14	2	-14	37*	42*
SMILES	TRPN1 ag	CHO parental Ca	GPR7 antag	OX1R antag-1	TRPML3 agonist	OX1R antag-2	GPR7 antag conf	MCHR1 antagonist
CC(=O)N1CCCc2cc(S(=O)(=O)N3CCCC3)ccc21	x	-6	-5	-2	x	-6	x	x
O=C(c1cccc(S(=O)(=O)Nc2ccccc2Cl)c1)N1CCN(c2ccccc2O)CC1	x	-20	x	14	x	-3	x	x
Cc1cc(-c2ccc(C)c(S(=O)(=O)N3CCN(c4ccccn4)CC3)c2)on1	x	-17	28*	10	x	-12	32*	62*
COc1ccc(N(C(=O)C2CCCCC2)S(=O)(=O)c2cccc3cccnc23)cc1	-2	-4	21*	11	0	-35	1	12
CC1CN(C(=O)c2ccc(NS(=O)(=O)c3ccc(C(C)(C)C)cc3)cc2)CC(C)O1 (stereo unspecified)	x	x	33*	x	x	x	32*	42*
CCn1cc(S(=O)(=O)Nc2cc(C)ccc2F)cn1	x	-2	2	11	x	0	x	x
COc1ccc(CCC(=O)OCC(=O)c2c(N)n(CC(C)C)c(=O)n(C)c2=O)cc1	x	44*	28*	41	x	24	44*	60*
Cc1nc(C)c(C(=O)Nc2ccccc2)s1	0	-5	22*	19	0	-13	3	-5
N#Cc1ccc(NC(=O)Nc2cccc(C#N)c2)cc1	23*	x	25*	x	12*	x	36*	55*
Cc1cc(C)c2c(c1)/C(=N\N=c1\sc3ccccc3n1C)C(=O)N2	0	15	-6	15	0	-4	x	x
O=C(NCc1ccc(F)cc1)N1CCN(C(=O)c2ccccc2)CC1	x	-11	x	6	x	-13	x	x
N=c1n(CCN2CCCCC2)c2ccccc2n1CC(O)c1cccc(Br)c1 (stereo unspecified)	0	9	25*	10	0	-25	48*	43*
Cc1cccc(C)c1NC(=O)[C@@]1(CC(=O)O)CC(/C=C/c2ccccc2)=NO1	x	x	3	x	x	x	x	x
COCCOC(=O)c1[nH]c2c(c1C)C(=O)CC(c1ccco1)C2 (stereo unspecified)	-1	-7	24*	-1	-1	-4	14	36*
Oc1ccc(-c2csc(-c3ccccc3)n2)cc1O	-2	28*	27*	14	0	16	17	7
Cc1c(C(=O)OCc2ccccc2)nnn1-c1nonc1N	0	4	21*	6	0	-8	-3	6
